In ChEMBL document CHEMBL5338787, “Discovery of Novel Bruton's Tyrosine Kinase PROTACs with Enhanced Selectivity and Cellular Efficacy” (J Med Chem, 2023) one finds Activity, Kd and IC50 data, which are given here for 1 molecule.

Active and inactive are the calls of the source. No cut-off for these calls is given here.

For assay [1], the system named is TMD8. Kind of assay: Induction of apoptosis in human TMD8 cells measured after 48 hrs by Annexin-V/propidium iodide staining based flow cytometric analysis. Type of assay: functional, cell-based. The conditions noted are these: dose 0.15-3000 nM. An outline of the steps:
(§1)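 Cells plated at 2 × 10^6 per well and treated 48 h at 3,000–0.15 nM (3-fold dilutions) or 1% DMSO. Harvested, washed in cold PBS, stained with Annexin V Alexa Fluor 488/propidium iodide, analysed by flow cytometry for % live, apoptotic and necrotic cells. Mean of two independent experiments.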

Assay [2] addresses T1, Protein cereblon/Tyrosine-protein kinase BTK (Homo sapiens, UniProt Q06187+Q96SW2). Kind of assay: PROTAC activity at BTK/CRBN protein protein interaction in human Ramos cell assessed as Hook effect incubated at >333 nM for 17 hrs measured by Western blot analysis. Type of assay: cell-based. An outline of the steps:
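Ramos or JeKo-1 cells (2 × 10^6 per well) were exposed for 17 h to 3000–0.15 nM PROTAC in 3-fold steps. Cells were lysed and analysed by western blot, with BTK normalised to β-actin. DC50 and Dmax come from the dose-response; DC50 is the mean ± SD of two independent experiments.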

Assay [3] deals with T1, Protein cereblon/Tyrosine-protein kinase BTK. Kind of assay: PROTAC activity at BTK/CRBN protein protein interaction in human Ramos cell assessed as degradation of BTK incubated at 111 nM for 17 hrs in presence of GDC-0853 at 1 uM measured by Western blot analysis. Type of assay: cell-based.
Assay [4] deals with Tyrosine-protein kinase BTK (Homo sapiens, UniProt Q06187). Kind of assay: Binding affinity to full length BTK (unknown origin) assessed as dissociation constant measured at 37 degree C by TR-FRET assay.
Sequence of Tyrosine-protein kinase BTK (Q06187 whole entry): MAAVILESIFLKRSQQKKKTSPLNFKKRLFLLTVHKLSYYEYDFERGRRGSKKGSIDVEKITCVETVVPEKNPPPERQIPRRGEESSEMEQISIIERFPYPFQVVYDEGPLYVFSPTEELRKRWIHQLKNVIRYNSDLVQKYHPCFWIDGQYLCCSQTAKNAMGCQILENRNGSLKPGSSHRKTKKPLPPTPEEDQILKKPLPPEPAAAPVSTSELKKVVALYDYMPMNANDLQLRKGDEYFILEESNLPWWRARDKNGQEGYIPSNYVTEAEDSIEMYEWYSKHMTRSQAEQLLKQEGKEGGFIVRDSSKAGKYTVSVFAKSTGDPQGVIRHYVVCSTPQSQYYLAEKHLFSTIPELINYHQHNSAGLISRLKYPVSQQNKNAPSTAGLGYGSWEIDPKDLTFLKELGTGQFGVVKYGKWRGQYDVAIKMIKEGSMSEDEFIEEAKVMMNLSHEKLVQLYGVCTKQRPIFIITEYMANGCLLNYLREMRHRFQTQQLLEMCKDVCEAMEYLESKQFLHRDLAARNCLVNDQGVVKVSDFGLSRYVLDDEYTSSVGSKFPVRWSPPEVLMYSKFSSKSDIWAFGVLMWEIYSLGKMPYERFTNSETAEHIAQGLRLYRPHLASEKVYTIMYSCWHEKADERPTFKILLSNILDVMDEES
The subject of assay [5] is TMD8. Nature of the assay: Cytotoxicity against human TMD8 cells incubated for 48 hrs by celltitre glo 2.0 assay. The conditions noted are these: TMD8, 48 h. Type of assay: functional, cell-based.
In assay [6] the test system is TMD8. Kind of assay: Induction of apoptosis in human TMD8 cells at 333 nM for 48 hrs by Annexin-V/propidium iodide staining based flow cytometric analysis. Type of assay: functional, cell-based. In a few lines:
as §1

Assay [7] deals with MINO. Nature of the assay: Induction of apoptosis in human MINO cells at 333 nM for 48 hrs by Annexin-V/propidium iodide staining based flow cytometric analysis. Type of assay: functional, cell-based. An outline of the steps: as §1
Assay [8] deals with MINO. Nature of the assay: Induction of apoptosis in human MINO cells measured after 48 hrs by Annexin-V/propidium iodide staining based flow cytometric analysis. Type of assay: functional, cell-based. The conditions noted are these: dose 0.15-3000 nM. In a few lines: as §1
The test system of assay [9] is TMD8. Kind of assay: Induction of apoptosis in human TMD8 cells assessed as decrease in caspase 3 level measured after 48 hrs by Western blot analysis. Type of assay: functional, cell-based. The conditions noted are these: dose 0.15-3000 nM. In a few lines: (§2)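 TMD8 or Mino cells (2 × 10^6 per well) exposed 48 h to 3000–0.15 nM (3-fold dilution) or 1% DMSO. Lysates BCA-normalised, 8–30 μg per lane on 4–20% Tris-glycine gels, transferred to nitrocellulose, probed with antibodies, HRP chemiluminescence detection and densitometry. Representative of two independent experiments.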

Assay [10] deals with TMD8. Nature of the assay: Induction of apoptosis in human TMD8 cells assessed as increase in cleaved caspase 3 level measured after 48 hrs by Western blot analysis. The conditions noted are these: dose 0.15-3000 nM. Type of assay: functional, cell-based. An outline of the steps:
as §2

Assay [11] has as its system TMD8. Kind of assay: Induction of apoptosis in human TMD8 cells assessed as downregulation in Bcl-2 level measured at 0.15 to 3000 nM after 48 hrs by Western blot analysis. Type of assay: functional, cell-based. The conditions noted are these: dose 0.15-3000 nM. In a few lines: as §2
Assay [12] has as its system MINO. Nature of the assay: Induction of apoptosis in human MINO cells assessed as decrease in PARP level measured after 48 hrs by Western blot analysis. Type of assay: functional, cell-based. The note with it: dose 0.15-3000 nM. An outline of the steps: as §2

T1 sequence (Q06187 2-659 limits assumed): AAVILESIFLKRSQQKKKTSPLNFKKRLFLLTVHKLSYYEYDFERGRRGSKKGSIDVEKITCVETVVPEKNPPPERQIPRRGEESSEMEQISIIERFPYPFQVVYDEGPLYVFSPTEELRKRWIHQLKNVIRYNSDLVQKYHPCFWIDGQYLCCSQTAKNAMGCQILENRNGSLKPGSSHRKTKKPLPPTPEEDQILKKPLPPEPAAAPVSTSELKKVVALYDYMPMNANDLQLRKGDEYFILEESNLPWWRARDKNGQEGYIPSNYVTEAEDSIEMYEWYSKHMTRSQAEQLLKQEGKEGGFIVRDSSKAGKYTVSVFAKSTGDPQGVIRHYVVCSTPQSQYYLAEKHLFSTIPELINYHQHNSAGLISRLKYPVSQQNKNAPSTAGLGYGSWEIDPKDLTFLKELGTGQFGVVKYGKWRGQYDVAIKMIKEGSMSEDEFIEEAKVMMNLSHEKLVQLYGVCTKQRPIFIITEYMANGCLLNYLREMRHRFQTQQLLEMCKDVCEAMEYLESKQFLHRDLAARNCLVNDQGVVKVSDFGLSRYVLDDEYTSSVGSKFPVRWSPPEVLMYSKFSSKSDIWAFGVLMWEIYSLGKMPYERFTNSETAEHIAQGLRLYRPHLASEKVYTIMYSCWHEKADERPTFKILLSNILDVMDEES
T1 sequence (Q96SW2 whole entry partner): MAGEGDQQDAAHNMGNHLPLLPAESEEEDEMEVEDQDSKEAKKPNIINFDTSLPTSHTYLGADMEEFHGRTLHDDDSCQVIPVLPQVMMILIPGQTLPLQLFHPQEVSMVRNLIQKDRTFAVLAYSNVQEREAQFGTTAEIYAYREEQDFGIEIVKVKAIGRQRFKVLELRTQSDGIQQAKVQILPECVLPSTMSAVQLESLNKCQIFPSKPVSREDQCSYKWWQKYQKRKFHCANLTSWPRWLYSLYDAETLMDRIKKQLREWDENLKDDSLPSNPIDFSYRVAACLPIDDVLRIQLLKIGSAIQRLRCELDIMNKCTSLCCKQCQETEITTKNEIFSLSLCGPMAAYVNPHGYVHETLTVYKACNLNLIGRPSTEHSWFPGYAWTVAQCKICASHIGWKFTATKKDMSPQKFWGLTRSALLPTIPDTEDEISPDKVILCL

As to `C[C@H]1CN(C(=O)CNc2cccc3c2C(=O)N(C2CCC(=O)NC2=O)C3=O)CCN1c1ccc(Nc2cc(-c3ccnc(N4CCn5c(cc6c5CC(C)(C)C6)C4=O)c3CO)cn(C)c2=O)nc1` (some centres not stated), the Activity entry with TMD8 [1] and with MINO [8] was “Dose-Dependent Effect” each time. Moreover, the outcome (in [2]; with TMD8 [6]; in the assay on MINO [7]; in the assay on TMD8 [9]; in the assay with TMD8 [10]; with TMD8 [11]) was Active. The result in the assay with MINO [12] was Active. Besides, the outcome in assay [3] was inactive. The Kd in [4] stood at 2.28 nM. For the same molecule, the IC50 with TMD8 [5] was determined as 1.4 nM.
